# Paper PMC10213863 (Cell Reports Medicine, 2023)
# How the values were obtained:
# TLR1/2 [1] = biological target: T1, TLR1/2 (Homo sapiens, UniProt O60603+Q15399); assay: Human PBMC cytokine secretion, TLR1/2 agonist; type: cell-based; conditions: human PBMCs; up to 10 μM; n = 5 donors, data not shown
# Summary of the method: (§1)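 Human PBMCs were pre-incubated 30 min with test compound, then stimulated with the respective TLR or IL-1R agonist at doses from earlier work. Cytokines in supernatants were quantified by immunoassay. Viability across the dose range was checked by CellTiter-Glo.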
# TLR5 = TLR5 (Homo sapiens, UniProt O60602); assay: Human PBMC cytokine secretion, TLR5 agonist; type: cell-based; conditions: human PBMCs; up to 10 μM; n = 5 donors, data not shown
# Chain of TLR5 (O60602 21-858): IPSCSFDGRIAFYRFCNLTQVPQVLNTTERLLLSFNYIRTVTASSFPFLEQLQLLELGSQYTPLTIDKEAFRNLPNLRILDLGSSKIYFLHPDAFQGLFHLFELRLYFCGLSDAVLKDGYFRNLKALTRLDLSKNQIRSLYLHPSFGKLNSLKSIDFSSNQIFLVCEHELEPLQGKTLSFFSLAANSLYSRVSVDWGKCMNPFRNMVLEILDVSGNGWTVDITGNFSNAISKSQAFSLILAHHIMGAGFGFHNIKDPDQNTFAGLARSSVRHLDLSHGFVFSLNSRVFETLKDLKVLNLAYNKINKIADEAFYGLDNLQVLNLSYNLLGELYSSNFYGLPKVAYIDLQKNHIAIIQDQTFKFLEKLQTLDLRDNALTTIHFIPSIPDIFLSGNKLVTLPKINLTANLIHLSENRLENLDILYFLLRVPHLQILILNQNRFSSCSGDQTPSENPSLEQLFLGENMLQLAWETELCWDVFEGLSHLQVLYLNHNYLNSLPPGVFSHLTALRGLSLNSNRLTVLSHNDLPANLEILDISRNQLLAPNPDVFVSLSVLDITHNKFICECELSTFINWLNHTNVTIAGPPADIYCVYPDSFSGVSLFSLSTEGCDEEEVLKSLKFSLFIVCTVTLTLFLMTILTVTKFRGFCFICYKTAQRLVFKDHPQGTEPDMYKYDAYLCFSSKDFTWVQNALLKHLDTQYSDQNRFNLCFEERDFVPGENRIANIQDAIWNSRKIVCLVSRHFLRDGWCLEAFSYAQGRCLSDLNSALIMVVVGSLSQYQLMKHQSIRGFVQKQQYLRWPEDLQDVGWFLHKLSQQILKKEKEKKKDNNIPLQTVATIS
# Summary of the method: as §1
# [2] = system: immune-complex stimulated ISG panel in PBMCs; assay: Five-gene ISG panel in PBMCs stimulated with SLE immune complexes; type: cell-based, human; conditions: MHV370 0.1 μM
# Summary of the method: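 PBMCs were pre-treated 30 min with test compound, HCQ or 0.1% DMSO, then stimulated 20 h with SLE serum pre-complexed with U-937 necrotic extract. RNA was extracted and ISGs quantified by qRT-PCR with the 2−ΔΔCt method against 18S rRNA, using biological replicates. Global ISG induction was derived by normalizing each ISG's relative induction to 100%.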
# TLR7 = biological target: T2, TLR7 (Mus musculus, UniProt P58681); assay: Acute cytokine release in vivo assay, TLR7 agonist; conditions: 129/Sv mice; single p.o. dose 1.5 or 15 mg/kg
# T2 sequence (P58681 27-1050): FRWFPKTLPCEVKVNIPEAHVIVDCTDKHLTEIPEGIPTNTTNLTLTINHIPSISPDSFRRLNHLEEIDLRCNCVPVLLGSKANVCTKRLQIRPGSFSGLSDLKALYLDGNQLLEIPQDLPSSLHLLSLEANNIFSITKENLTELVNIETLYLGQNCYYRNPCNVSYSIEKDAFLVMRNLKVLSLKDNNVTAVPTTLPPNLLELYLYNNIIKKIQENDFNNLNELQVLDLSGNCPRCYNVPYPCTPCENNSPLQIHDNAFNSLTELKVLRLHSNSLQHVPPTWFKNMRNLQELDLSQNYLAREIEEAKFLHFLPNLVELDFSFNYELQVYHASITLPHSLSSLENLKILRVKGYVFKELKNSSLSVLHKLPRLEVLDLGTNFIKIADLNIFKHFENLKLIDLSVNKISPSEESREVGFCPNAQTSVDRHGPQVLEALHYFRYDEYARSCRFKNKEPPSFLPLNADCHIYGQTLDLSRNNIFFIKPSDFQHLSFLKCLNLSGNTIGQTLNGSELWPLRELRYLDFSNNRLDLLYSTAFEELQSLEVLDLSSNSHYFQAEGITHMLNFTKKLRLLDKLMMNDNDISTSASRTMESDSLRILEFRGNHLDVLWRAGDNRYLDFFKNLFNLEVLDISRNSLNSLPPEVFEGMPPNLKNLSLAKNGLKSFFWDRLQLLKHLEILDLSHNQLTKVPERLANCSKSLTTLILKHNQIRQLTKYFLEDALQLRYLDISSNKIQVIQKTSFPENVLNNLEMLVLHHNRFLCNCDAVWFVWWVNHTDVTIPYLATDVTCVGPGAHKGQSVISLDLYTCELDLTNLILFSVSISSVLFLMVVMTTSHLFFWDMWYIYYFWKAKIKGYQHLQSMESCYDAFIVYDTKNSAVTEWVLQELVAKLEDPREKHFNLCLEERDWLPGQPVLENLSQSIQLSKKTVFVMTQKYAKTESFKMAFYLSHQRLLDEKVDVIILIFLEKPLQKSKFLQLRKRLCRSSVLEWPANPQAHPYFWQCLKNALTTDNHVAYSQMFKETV
# Summary of the method: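 129/Sv mice (5 per group) got test compound orally in 0.5% methylcellulose/0.5% Tween-80, or vehicle alone. At 1 h they were injected i.v. with the TLR agonist (line 1: 20 μg R0006; line 2: CpG1585), each pre-complexed with 140 μg DOTAP in HBSS. At 3 h, EDTA blood was taken. Plasma IFN-α (both lines) and TNF were measured by ELISA, single technical replicate per mouse. Serum drug levels were measured by LC-MS/MS.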
# TLR9 = biological target: T3, TLR9 (Homo sapiens, UniProt Q9NR96); assay: Ramos Blue reporter B cell line, ODN2006 stimulation; type: cell-based; conditions: Ramos cells
# T3 sequence (Q9NR96 26-1032): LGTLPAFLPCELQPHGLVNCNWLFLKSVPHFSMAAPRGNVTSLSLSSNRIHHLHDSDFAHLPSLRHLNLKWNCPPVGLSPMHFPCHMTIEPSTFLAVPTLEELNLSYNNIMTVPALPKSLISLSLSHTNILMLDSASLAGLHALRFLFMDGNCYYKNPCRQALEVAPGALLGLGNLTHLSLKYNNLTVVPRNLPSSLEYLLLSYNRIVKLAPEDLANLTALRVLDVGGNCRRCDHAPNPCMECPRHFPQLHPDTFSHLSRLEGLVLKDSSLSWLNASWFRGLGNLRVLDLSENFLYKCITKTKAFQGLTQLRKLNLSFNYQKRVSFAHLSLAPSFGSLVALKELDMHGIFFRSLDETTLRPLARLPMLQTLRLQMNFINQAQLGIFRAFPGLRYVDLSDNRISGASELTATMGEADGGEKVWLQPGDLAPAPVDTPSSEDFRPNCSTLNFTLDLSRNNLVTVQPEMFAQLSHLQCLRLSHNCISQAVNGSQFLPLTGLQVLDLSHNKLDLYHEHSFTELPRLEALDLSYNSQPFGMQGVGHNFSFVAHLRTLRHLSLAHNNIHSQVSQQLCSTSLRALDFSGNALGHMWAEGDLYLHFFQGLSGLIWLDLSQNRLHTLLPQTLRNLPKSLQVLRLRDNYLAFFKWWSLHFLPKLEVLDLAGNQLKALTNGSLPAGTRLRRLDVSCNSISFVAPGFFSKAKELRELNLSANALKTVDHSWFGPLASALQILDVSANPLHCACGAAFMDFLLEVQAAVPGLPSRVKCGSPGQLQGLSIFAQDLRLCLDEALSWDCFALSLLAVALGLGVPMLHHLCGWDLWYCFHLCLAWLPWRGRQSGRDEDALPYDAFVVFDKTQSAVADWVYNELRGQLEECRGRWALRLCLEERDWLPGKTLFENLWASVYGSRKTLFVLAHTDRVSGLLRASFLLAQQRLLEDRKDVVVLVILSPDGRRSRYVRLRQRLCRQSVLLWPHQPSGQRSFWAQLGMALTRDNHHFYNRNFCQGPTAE
# Summary of the method: (§2)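 Ramos Blue B reporter cells were pre-treated 30 min at 37°C, 5% CO2 with increasing concentrations of test compound or 0.25% v/v DMSO. They were then stimulated with the respective agonist, and reporter activity was read.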
# IL-1 receptor (IL-1R) = IL-1 receptor (IL-1R) (Homo sapiens, UniProt P14778); assay: Human PBMC cytokine secretion, IL-1 receptor agonist; type: cell-based; conditions: human PBMCs; up to 10 μM; n = 5 donors, data not shown
# Chain of IL-1 receptor (IL-1R) (P14778 18-569): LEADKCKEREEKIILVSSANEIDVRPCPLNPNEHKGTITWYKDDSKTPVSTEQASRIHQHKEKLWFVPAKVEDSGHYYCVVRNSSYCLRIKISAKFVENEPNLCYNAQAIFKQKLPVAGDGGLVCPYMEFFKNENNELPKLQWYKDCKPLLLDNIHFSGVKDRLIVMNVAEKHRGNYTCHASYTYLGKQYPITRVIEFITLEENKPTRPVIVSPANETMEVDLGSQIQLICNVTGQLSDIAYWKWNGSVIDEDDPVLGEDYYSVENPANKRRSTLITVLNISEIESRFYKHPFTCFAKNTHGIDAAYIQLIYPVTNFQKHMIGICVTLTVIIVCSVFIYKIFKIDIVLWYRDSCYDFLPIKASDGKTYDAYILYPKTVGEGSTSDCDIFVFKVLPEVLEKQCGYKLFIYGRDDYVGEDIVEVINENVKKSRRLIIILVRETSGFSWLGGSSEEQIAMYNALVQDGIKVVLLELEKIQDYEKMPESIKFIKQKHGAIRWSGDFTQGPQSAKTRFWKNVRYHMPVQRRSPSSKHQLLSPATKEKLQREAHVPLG
# Summary of the method: as §1
# TLR1/2 [3] = biological target: T1, TLR1/2; assay: Ramos Blue reporter B cell line, Pam3CSK4 stimulation; type: cell-based; conditions: Ramos cells; up to 10 μM; n = 4, data not shown
# Summary of the method: as §2
# T1 sequence (Q15399 25-786): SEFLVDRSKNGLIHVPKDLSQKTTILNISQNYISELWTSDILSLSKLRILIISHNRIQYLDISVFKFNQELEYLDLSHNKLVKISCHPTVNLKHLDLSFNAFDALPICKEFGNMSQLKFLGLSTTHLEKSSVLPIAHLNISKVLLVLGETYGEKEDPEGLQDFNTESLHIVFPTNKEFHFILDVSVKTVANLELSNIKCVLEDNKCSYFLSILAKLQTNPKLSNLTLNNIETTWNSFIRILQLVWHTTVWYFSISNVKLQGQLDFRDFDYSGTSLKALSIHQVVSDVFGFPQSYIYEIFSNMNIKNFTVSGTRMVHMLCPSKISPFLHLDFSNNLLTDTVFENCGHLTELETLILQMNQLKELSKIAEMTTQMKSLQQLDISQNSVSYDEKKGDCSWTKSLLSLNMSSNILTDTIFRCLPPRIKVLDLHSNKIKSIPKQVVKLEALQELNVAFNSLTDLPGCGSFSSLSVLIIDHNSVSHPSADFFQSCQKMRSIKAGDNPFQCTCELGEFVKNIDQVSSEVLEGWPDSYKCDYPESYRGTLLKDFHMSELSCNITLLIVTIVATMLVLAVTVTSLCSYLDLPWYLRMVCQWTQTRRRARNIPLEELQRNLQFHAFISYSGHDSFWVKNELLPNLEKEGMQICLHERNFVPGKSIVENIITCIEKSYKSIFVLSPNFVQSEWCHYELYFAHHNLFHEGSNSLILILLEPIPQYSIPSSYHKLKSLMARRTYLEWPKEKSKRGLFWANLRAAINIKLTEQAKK
# T1 sequence (O60603 21-784): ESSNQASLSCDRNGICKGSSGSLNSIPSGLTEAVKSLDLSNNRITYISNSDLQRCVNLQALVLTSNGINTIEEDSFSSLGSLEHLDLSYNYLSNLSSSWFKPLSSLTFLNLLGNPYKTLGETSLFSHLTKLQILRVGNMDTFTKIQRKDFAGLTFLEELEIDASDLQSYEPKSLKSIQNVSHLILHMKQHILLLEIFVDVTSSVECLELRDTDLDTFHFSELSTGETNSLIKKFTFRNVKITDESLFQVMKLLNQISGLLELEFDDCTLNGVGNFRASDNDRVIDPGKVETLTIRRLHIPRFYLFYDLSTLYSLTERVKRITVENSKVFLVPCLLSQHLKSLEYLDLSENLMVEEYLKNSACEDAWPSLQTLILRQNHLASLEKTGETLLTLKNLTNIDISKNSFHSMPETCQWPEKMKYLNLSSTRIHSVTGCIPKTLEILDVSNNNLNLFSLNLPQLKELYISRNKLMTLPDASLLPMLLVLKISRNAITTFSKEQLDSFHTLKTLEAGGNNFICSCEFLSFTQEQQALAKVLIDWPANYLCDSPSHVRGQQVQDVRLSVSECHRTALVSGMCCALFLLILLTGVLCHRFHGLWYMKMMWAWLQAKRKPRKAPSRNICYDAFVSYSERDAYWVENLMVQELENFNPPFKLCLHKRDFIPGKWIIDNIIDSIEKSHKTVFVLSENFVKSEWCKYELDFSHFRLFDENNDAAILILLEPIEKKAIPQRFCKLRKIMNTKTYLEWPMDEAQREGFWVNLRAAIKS
compound,measurement,setting,value
"Cc1cc(N2CCc3c(c(C)nn3CC34CCC(NC(=O)[C@@H]5COCCN5)(CC3)CC4)C2)c2cnn(C)c2n1 [MHV370, (S)-N-(4-((5-(1,6-dimethyl-1H-pyrazolo[3,4-b]pyridin-4-yl)-3-methyl-4,5,6,7-tetrahydro-1H-pyrazolo[4,3-c]pyridin-1-yl)methyl)bicyclo[2.2.2]octan-1-yl)morpholine-3-carboxamide]","interference with cytokine secretion, TLR1/2 agonist",TLR1/2 [1],did not significantly interfere
same,"interference with cytokine secretion, TLR5 agonist",TLR5,did not significantly interfere
same,expression of a five-panel ISG signature,[2],strongly suppressed
same,TLR7-dependent IFN-α and TNF production in plasma,TLR7,efficiently inhibited
same,inhibitory activity against endosomal TLR9,TLR9,no or very limited inhibitory activity
same,"interference with cytokine secretion, IL-1R agonist",IL-1 receptor (IL-1R),did not significantly interfere
same,interference with TLR1/2-driven activity,TLR1/2 [3],did not interfere
